# Measurements gathered from unrelated publications.
# Compare with care: the assays were run in different laboratories.
# Organism: Leishmania major
# Observed: parasite growth
# Setting: promastigote
Compound,method,time,measurement,value
O=S(=O)(c1ccc(-c2ccc3ncnc(Nc4ccc(OCc5ccccc5)c(Cl)c4)c3c2)cc1)N1CCOCC1,resazurin,,EC50,0.47 µM
C[C@@H]1[C@H](O)[C@@H](C)/C=C/C=C/C=C/C=C/C=C/C=C/C=C/[C@H](O[C@@H]2O[C@H](C)[C@@H](O)[C@H](N)[C@@H]2O)C[C@@H]2O[C@](O)(C[C@@H](O)C[C@@H](O)[C@H](O)CC[C@@H](O)C[C@@H](O)CC(=O)O[C@H]1C)C[C@H](O)[C@H]2C(=O)O,,,IC50,0.83 µM
CCCc1cn(CCN2CCN(C(=O)c3c(C)nc4ccc(Cl)cn34)CC2)nn1,resazurin,72 h,IC50,475 µM
C[C@@H]1[C@H](O)[C@@H](C)/C=C/C=C/C=C/C=C/C=C/C=C/C=C/[C@H](O[C@@H]2O[C@H](C)[C@@H](O)[C@H](N)[C@@H]2O)C[C@@H]2O[C@](O)(C[C@@H](O)C[C@@H](O)[C@H](O)CC[C@@H](O)C[C@@H](O)CC(=O)O[C@H]1C)C[C@H](O)[C@H]2C(=O)O,,48 h,IC50,3.68 µM
C[C@@H]1[C@H](O)[C@@H](C)/C=C/C=C/C=C/C=C/C=C/C=C/C=C/[C@H](O[C@@H]2O[C@H](C)[C@@H](O)[C@H](N)[C@@H]2O)C[C@@H]2O[C@](O)(C[C@@H](O)C[C@@H](O)[C@H](O)CC[C@@H](O)C[C@@H](O)CC(=O)O[C@H]1C)C[C@H](O)[C@H]2C(=O)O,,24 h,IC50,0.243 µM
Cc1nc2ccc(Cl)cn2c1C(=O)N1CCN(Cc2cn(-c3cccc(Cl)c3)nn2)CC1,resazurin,72 h,IC50,47.1 µM
CC(=O)Oc1ccc(-c2oc3cc(OC(C)=O)cc(O)c3c(=O)c2OC(C)=O)cc1,,48 h,IC50,14.9 µM
CC1(C)OB(CC2c3ccccc3C(=O)N2C2CCCCC2)OC1(C)C (stereo not drawn),,,IC50,11.5 µM
CCCCCCCCCc1cn(CCN2CCN(C(=O)c3c(C)nc4ccc(Cl)cn34)CC2)nn1,resazurin,72 h,IC50,62 µM
